An excerpt weighted towards active compounds, which were near 3.5% of everything screened.
RGS4 inh – human RGS4 inhibition | 310,000 compounds, 0.45% hits | AID 463165 | P49798 | B-score at 10 µM | HEK293 M3R/RGS4 inducible, Fluo-4 calcium flux; active compounds read high; triggered by carbachol at its EC20;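 active means B-score, a plate-corrected calcium signal, over three deviations above library mean, with baseline fluorescence within five deviations of library mean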;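 further: RGS4 expression induced by doxycycline in cells with stable M3 receptor; B-score is computed from the integrated fluorescence ratio over baseline after carbachol; higher B-score means a larger calcium signal and so more RGS4 inhibition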
Target sequence (P49798 whole entry, looked up): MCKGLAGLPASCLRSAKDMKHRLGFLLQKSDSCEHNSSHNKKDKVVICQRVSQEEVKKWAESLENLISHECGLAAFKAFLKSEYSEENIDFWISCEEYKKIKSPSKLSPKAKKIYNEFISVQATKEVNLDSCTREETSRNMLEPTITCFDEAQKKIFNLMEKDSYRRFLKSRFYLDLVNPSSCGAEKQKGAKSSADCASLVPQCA
MrgX1 allo act – human MrgX1 positive allosteric modulation, primary screen; Q96LB2; MrgX1-HEK293, Fluo-4 calcium flux, FDSS; active compounds read high; B-score at 10 µM; 310,000 compounds, 0.63% hits; AID 588675;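 active means plate-corrected calcium response at least 3 library SD above typical, normal starting fluorescence, not activating the receptor alone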;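 further: compound read alongside a low EC10 to EC30 dose of BAM8-22 agonist; peak minus trough fluorescence over baseline measured at the second addition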
Target sequence (Q96LB2 whole entry, looked up): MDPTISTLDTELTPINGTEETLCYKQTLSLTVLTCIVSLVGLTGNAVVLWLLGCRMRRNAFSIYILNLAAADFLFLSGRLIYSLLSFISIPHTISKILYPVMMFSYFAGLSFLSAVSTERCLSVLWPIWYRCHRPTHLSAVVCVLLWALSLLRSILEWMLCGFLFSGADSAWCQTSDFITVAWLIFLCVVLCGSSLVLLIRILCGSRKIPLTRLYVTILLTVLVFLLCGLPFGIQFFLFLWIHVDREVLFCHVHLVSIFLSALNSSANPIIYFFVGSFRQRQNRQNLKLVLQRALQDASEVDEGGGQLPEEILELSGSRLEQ
MrgX1 antagonist – antagonists of human MrgX1 receptor; B-score at 10 µM; Q96LB2; 310,000 compounds, 1.3% hits; MRGX1-HEK293 calcium flux, Fluo-4, BAM8-22 antagonism; active compounds read low;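 active means calcium-response B-score plate-corrected more than 3 library SD below zero, starting fluorescence within 5 deviations, no agonist response on first addition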;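 further: peak minus trough fluorescence over baseline after final BAM8-22 challenge near maximal dose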
RGS4 act – RGS4 potentiation or activation; HEK293 M3R/inducible RGS4, carbachol calcium flux Fluo4; active compounds read low; B-score at 10 µM; 310,000 compounds, 0.92% hits; AID 463111;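 active means B-score of the integrated calcium signal more than 4 SD below the library mean, with starting fluorescence not abnormally high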;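 further: negative B-score means reduced calcium response which marks RGS4 activation or potentiation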
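Test system: HEK293 cells with stable M3R and inducible RGS4; also added: carbachol at ECmax as muscarinic agonist stimulus; schedule: dye loading 30 min 37 °C, buffer rest 30 min RT; technique: kinetic calcium fluorescence imaging with Fluo4-AM dye, 2 µM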
MrgX1 ag – activates human MrgX1 receptor signaling; Q96LB2; MrgX1-HEK293 cells, Fluo-4 calcium fluorescence, agonist mode; active compounds read high; B-score at 10 µM; 310,000 compounds, 0.44% hits; AID 588627;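 active means calcium response B-score plate-corrected fluorescence ratio at least 3 library SD, with starting fluorescence B-score inside 5 SD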
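Test system: Stable human MrgX1 HEK293 cell line | Schedule: Overnight plating before 1 h dye loading | Read-out basis: Baseline-normalised fluorescence change ratio, B-scored | Detection: Kinetic calcium dye fluorescence, Fluo-4 NW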
Numbers without * were called inactive; i = inactive; . = not tested or not shown.

SMILES | RGS4 inh | MrgX1 allo act | MrgX1 antagonist | RGS4 act | MrgX1 ag
COc1ccc(/C=C2\SC(c3ccc(C)cc3)=NC2=O)cc1OC | i | i | i | i | i
O=C(O)c1cc(-c2ccc(-c3c(-c4ccc5c(c4)OCO5)noc3-c3ccsc3)cc2)nc2ccccc12 | i | i | i | -11* | i
Cc1ccc2cc(C3CC(c4ccco4)=NN3S(=O)(=O)c3ccccc3)c(Cl)nc2c1 (stereo unspecified) | i | i | i | i | 38*
CC[n+]1c(/C=C/Nc2ccccc2)sc2ccccc21 | i | i | i | i | i
O=S(=O)(CCSc1nc2ccccc2s1)c1nc2ccccc2s1 | i | i | i | -7.4* | i
Cc1cc(C)c(S(=O)(=O)c2ccc(Cl)cc2C)c(Cl)n1 | i | i | i | i | i
CCN(CC(=O)N1CCc2ccccc2C1)S(=O)(=O)c1ccc2ccccc2c1 | i | i | i | i | i
CN1CCN(C2Cc3cc(F)ccc3Sc3ccc(Cl)cc32)CC1 (stereo unspecified) | i | i | i | -8.3* | i
Nc1nc(N2CCCCC2)nc2ccccc12 | i | i | i | -7.2* | i
Cc1ccc2c(c1)N(CC(=O)N1CCCCCC1)C(=O)C(C)O2 (stereo unspecified) | i | i | i | i | i
COc1ccccc1C(=O)Nc1nnc(-c2ccccc2)s1 | i | i | i | i | i
O=C1CC(c2ccc(Cl)cc2)CC(=O)C1CS(=O)(=O)c1ccccc1 (stereo unspecified) | i | i | i | -7.2* | i
Clc1ccc(-c2cc(CN3CCOCC3)no2)cc1 | i | i | i | i | i
CN(C)N1C(N)=C(C#N)C(c2cccnc2)C2=C1CC(C)(C)CC2=O (stereo unspecified) | i | i | -4.8* | i | i
CS(=O)(=O)N(CCc1ccccc1)CC(=O)Nc1ccc(OCc2ccccc2)cc1 | i | i | i | i | i
C[C@@]12C(=O)N(c3ccc(C(F)(F)F)cc3)C(=O)N1[C@@H]1c3ccccc3OC[C@@H]1[C@H]2c1ccccc1 | i | i | i | i | i
CCOc1ccc(S(=O)(=O)N2CCN(C(=O)Cc3ccc(S(=O)(=O)N4CCOCC4)s3)CC2)cc1 | i | i | i | -7.3* | i
COc1cc(/C=N/NC(=O)c2cc3c(ccc4ccccc43)o2)cc(OC)c1O | i | i | i | -7.3* | i
COc1ccc(/C=C/C(=O)NC(=S)NNC(=O)c2cnccn2)cc1 | i | i | -6.5* | i | i
CC(=O)Nc1ccc(Nc2ccc3c4c(cc(=O)n3C)-c3ccccc3C(=O)c24)cc1 | i | i | i | i | i
CC1(C(=O)N2CCN(C(=O)c3ccco3)CC2)CC1(Br)Br (stereo unspecified) | i | i | i | i | i
CCCC1CC(C(=O)NC(C(C)Cl)C2OC(SC)C(O)C(O)C2O)N(C)C1 (stereo unspecified) | i | i | i | i | i
O=C(ON=C1CCN(S(=O)(=O)c2ccccc2)CC1)c1ccc(F)cc1 | i | i | -6.1* | i | i
CCCC(=O)NC1=C(C#N)C2(CCCC2)Cc2ccccc21 | i | i | i | i | i
Cc1cc(NC(=O)CCC(=O)N(Cc2cccs2)C(C)(C)C(=O)NC2CCCCC2)no1 | i | i | i | i | i
SMILES | RGS4 inh | MrgX1 allo act | MrgX1 antagonist | RGS4 act | MrgX1 ag
Cn1c2c(c3ccccc31)CCN1CCC[C@]21c1ccccc1 | i | i | i | i | i
Cn1cccc1C(=O)OCC(=O)N1CC(=O)Nc2ccccc21 | i | i | i | i | i
CCOC(=O)c1cnc2c(C(=O)OC)cccc2c1NCc1cccnc1 | i | i | i | -7* | i
COc1ccc(-n2nnnc2-c2ccc(S(C)(=O)=O)cc2Cl)cc1 | i | i | i | i | i
O=[N+]([O-])c1cc([N+](=O)[O-])c(Oc2ccccc2F)cc1NN1CCCCC1 | i | i | i | -7* | i
O=C(/C=C/c1ccc(Cl)cc1)NC1CC2CCC1C2 (stereo unspecified) | i | 7.2* | i | i | i
O=[N+]([O-])c1ccccc1S(=O)(=O)Nc1cccc(-c2ccc3nncn3n2)c1 | i | i | i | i | 27*
COc1cc(/C=C2/C(=N)N3C=CSC3=NC2=O)ccc1OCCOc1ccc(NC(C)=O)cc1 | i | 14* | i | i | i
C=CCN1C=C2C(=O)C(C)(OC(=O)c3ccco3)C(=O)C(C=C)=C2C=C1C1CC1 (stereo unspecified) | i | i | i | i | i
CCN(CC)C(=O)N1c2ccccc2Sc2ccccc21 | i | i | i | i | i
CC[C@H](C)[C@H]1O[C@]2(CC[C@@H]1C)C[C@@H]1C[C@@H](CC=C(C)[C@@H](O[C@H]3C[C@H](OC)[C@@H](O[C@H]4C[C@H](OC)[C@@H](O)[C@H](C)O4)[C@H](C)O3)[C@@H](C)C=CC=C3CO[C@@H]4[C@H](O)C(C)=C[C@@H](C(=O)O1)[C@]34O)O2 | . | i | i | . | i
Cc1cc2cccc(C)c2nc1SCC(=O)N(C)c1nc(-c2ccccc2)cs1 | i | i | i | i | i
C=CCNC(=O)COC(=O)c1ccc(Sc2nncn2C)c([N+](=O)[O-])c1 | i | i | -5.2* | i | i
CC1=NN(/C(=N\c2nnc(C)s2)Nc2ccc(C)cc2)[C@H](c2ccc(C)cc2)S1 | i | i | i | i | 30*
Nc1nc(Cl)cc(N2CCCC2)n1 | i | i | i | i | i
COc1cccc(-n2nnnc2S(C)(=O)=O)c1 | i | i | i | i | 48*
CCn1c(SCC(=O)Nc2ccc3c(c2)oc2ccccc23)nnc1-c1ccc(N)cc1 | 8* | i | i | i | i
COc1ccc2oc(=O)c(/C(N)=N/NC(=O)c3ccncc3)cc2c1 | i | i | i | i | i
CCOC(=O)c1cnc(Nc2nc3ccccc3o2)nc1C | i | i | i | i | i
NS(=O)(=O)c1ccc(CCNS(=O)(=O)c2cccc3nsnc23)cc1 | i | i | i | i | i
Cc1ccc(-n2nc(C)c3c(C)c(CCC(=O)Nc4ccc(CN5CCCC5)cc4)c(C)nc32)cc1 | i | i | i | -7.1* | i
Cc1ccccc1-n1c(=O)n(Cc2ccco2)c(=O)c2[nH]cnc21 | i | i | i | i | i
CCOc1cc(/C=C2\C(=N)N3N=C(N4CCCCC4)SC3=NC2=O)ccc1OC(=O)c1ccco1 | i | i | i | i | i
